Data reported in ChEMBL document CHEMBL3396952, “Structural and biological evaluation of a novel series of benzimidazole inhibitors of Francisella tularensis enoyl-ACP reductase (FabI)” (Bioorg Med Chem Lett, 2015).
≈ marks a conversion by molar mass, not a printed value.

Legend:
Francisella tularensis = assay: Antimicrobial activity against Francisella tularensis Utah 112 measured after overnight incubation by microdilution method; assay type: functional
Staphylococcus aureus [1] = assay: Antimicrobial activity against Staphylococcus aureus ATCC 29213 measured after overnight incubation by microdilution method; assay type: functional
Escherichia coli [2] = assay: Antimicrobial activity against wild-type Escherichia coli BW25113 measured after overnight incubation by microdilution method; assay type: functional
Staphylococcus aureus [3] = assay: Antimicrobial activity against methicillin-resistant Staphylococcus aureus ATCC 43300 measured after overnight incubation by microdilution method; assay type: functional
[4] = Inhibition of N-terminus His-tagged Francisella tularensis subsp. Tularensis Schu4 Fab1 expressed in Escherichia coli […] (DE3) cells assessed as conversion of crotonyl-CoA and NADH to butyryl-CoA and NAD+ preincubated for 30 mins by fluorescence analysis; design: species or system Francisella tularensis subsp. tularensis SCHU S4
Outline: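 Experimental Ki came from varying crotonyl-CoA against inhibitor concentration at saturating NADH (200 µM). Calculated Ki used Cheng-Prusoff, IC50 = Ki(1+[S]/Km), with [S]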

Escherichia coli [5] = assay: Antimicrobial activity against TolC-deficient Escherichia coli measured after overnight incubation by microdilution method; assay type: functional

For `COc1ccc(Cn2cnc3cc4c(cc32)CCCC4)cc1OC`, the MIC (Francisella tularensis) was over 12.5 µg/mL, the MIC (Staphylococcus aureus [1]) was over 12.5 µg/mL and the MIC (Escherichia coli [2]) was over 12.5 µg/mL. For the same compound, the MIC (Staphylococcus aureus [3]) was over 12.5 µg/mL, the IC50 [4] was 1.36 µM and the Ki [4] was 1.43 µM. The MIC (Escherichia coli [5]) was over 12.5 µg/mL.
With `CC(c1ccc(Cl)c(Cl)c1)n1cnc2cc3c(cc21)CCCC3` (stereo not given) the MBC (Francisella tularensis) was 25 µg/mL (≈ 72.4 µM), the MIC (Francisella tularensis) was 3.1 µg/mL (≈ 8.98 µM) and the MBC (Staphylococcus aureus [1]) was 25 µg/mL (≈ 72.4 µM). For the same compound, the MIC (Staphylococcus aureus [1]) was 3.1 µg/mL (≈ 8.98 µM), the MIC (Escherichia coli [2]) was over 12.5 µg/mL and the MBC (Staphylococcus aureus [3]) was 25 µg/mL (≈ 72.4 µM). The MIC (Staphylococcus aureus [3]) was 3.1 µg/mL (≈ 8.98 µM), the IC50 [4] was 0.014 µM and the MBC (Escherichia coli [5]) was 12.5 µg/mL (≈ 36.2 µM).
`Cc1cc2ncn(C(C)c3ccc(Cl)c(Cl)c3)c2cc1C` (stereo not given) showed an MIC (Francisella tularensis) of over 12.5 µg/mL, an MIC (Staphylococcus aureus [1]) of 12.5 µg/mL (≈ 39.2 µM) and an MIC (Escherichia coli [2]) of over 12.5 µg/mL. For the same compound, the MIC (Staphylococcus aureus [3]) was 12.5 µg/mL (≈ 39.2 µM), the IC50 [4] was 0.37 µM and the MIC (Escherichia coli [5]) was 6.3 µg/mL (≈ 19.7 µM).
Work on `CC(c1ccc(Cl)c(Cl)c1)n1cnc2cc3c(cc21)COC3` (stereo not given) yielded an MIC (Francisella tularensis) of over 12.5 µg/mL, an MIC (Staphylococcus aureus [1]) of over 12.5 µg/mL and an MIC (Escherichia coli [2]) of over 12.5 µg/mL. It also gave an MIC (Staphylococcus aureus [3]) of over 12.5 µg/mL, an IC50 [4] of 0.89 µM and an MIC (Escherichia coli [5]) of over 12.5 µg/mL.
`CC(c1ccc(Cl)c(Cl)c1)n1cnc2cc3c(cc21)CCC3` (stereo not given) showed an MBC (Francisella tularensis) of 9.4 µg/mL (≈ 28.4 µM), an MIC (Francisella tularensis) of 3.9 µg/mL (≈ 11.8 µM) and an MBC (Staphylococcus aureus [1]) of over 25 µg/mL. For the same compound, the MIC (Staphylococcus aureus [1]) was 5.5 µg/mL (≈ 16.6 µM), the MIC (Escherichia coli [2]) was over 12.5 µg/mL and the MBC (Staphylococcus aureus [3]) was 12.5 µg/mL (≈ 37.7 µM). It also gave an MIC (Staphylococcus aureus [3]) of 6.3 µg/mL (≈ 19 µM), an IC50 [4] of 0.018 µM and an MBC (Escherichia coli [5]) of 12.5 µg/mL (≈ 37.7 µM). The MIC (Escherichia coli [5]) was 3.1 µg/mL (≈ 9.36 µM).
In the case of `Cc1cc2ncn(Cc3ccc(Cl)c(Cl)c3)c2cc1C`, the MIC (Francisella tularensis) is reported as 7.8 µg/mL (≈ 25.6 µM), the MIC (Escherichia coli [2]) is reported as over 200 µg/mL and the MIC (Staphylococcus aureus [3]) is reported as 50 µg/mL (≈ 164 µM). It also gave an IC50 [4] of 0.3 µM and an MIC (Escherichia coli [5]) of 6.25 µg/mL (≈ 20.5 µM).
Compound `c1cc2c(cc1Cn1cnc3cc4c(cc31)CCCC4)OCO2` has an MBC (Francisella tularensis) of 18.8 µg/mL (≈ 61.4 µM), an MIC (Francisella tularensis) of 4.7 µg/mL (≈ 15.3 µM) and an MBC (Staphylococcus aureus [1]) of over 25 µg/mL. It also gave an MIC (Staphylococcus aureus [1]) of 4.7 µg/mL (≈ 15.3 µM), an MIC (Escherichia coli [2]) of over 12.5 µg/mL and an MBC (Staphylococcus aureus [3]) of over 25 µg/mL. The MIC (Staphylococcus aureus [3]) was 6.3 µg/mL (≈ 20.6 µM), the IC50 [4] was 0.32 µM and the Ki [4] was 0.33 µM. It also gave an MBC (Escherichia coli [5]) of 25 µg/mL (≈ 81.6 µM) and an MIC (Escherichia coli [5]) of 9.4 µg/mL (≈ 30.7 µM).
In the case of `COc1ccc(Cn2cnc3cc4c(cc32)CCC4)cc1C`, the MBC (Francisella tularensis) is reported as 12.5 µg/mL (≈ 42.8 µM), the MIC (Francisella tularensis) is reported as 5.5 µg/mL (≈ 18.8 µM) and the MIC (Staphylococcus aureus [1]) is reported as over 12.5 µg/mL. The MIC (Escherichia coli [2]) was over 12.5 µg/mL, the MIC (Staphylococcus aureus [3]) was over 12.5 µg/mL and the IC50 [4] was 0.005 µM. For the same compound, the MIC (Escherichia coli [5]) was 12.5 µg/mL (≈ 42.8 µM).
In the case of `CC(c1ccc(Cl)c(Cl)c1)n1cnc2cc3c(cc21)CC(C)(C)C3` (stereo not given), the MIC (Francisella tularensis) is reported as over 12.5 µg/mL, the MBC (Staphylococcus aureus [1]) is reported as over 12.5 µg/mL and the MIC (Staphylococcus aureus [1]) is reported as 4.7 µg/mL (≈ 13.1 µM). For the same compound, the MIC (Escherichia coli [2]) was over 12.5 µg/mL, the MBC (Staphylococcus aureus [3]) was over 12.5 µg/mL and the MIC (Staphylococcus aureus [3]) was 4.7 µg/mL (≈ 13.1 µM). For the same compound, the IC50 [4] was 0.24 µM, the MBC (Escherichia coli [5]) was over 25 µg/mL and the MIC (Escherichia coli [5]) was over 12.5 µg/mL.
`COc1ccc(Cn2cnc3cc4c(cc32)CCCC4)cc1C` showed an MBC (Francisella tularensis) of 6.3 µg/mL (≈ 20.6 µM), an MIC (Francisella tularensis) of 3.1 µg/mL (≈ 10.1 µM) and an MBC (Staphylococcus aureus [1]) of 25 µg/mL (≈ 81.6 µM). It also gave an MIC (Staphylococcus aureus [1]) of 6.3 µg/mL (≈ 20.6 µM), an MIC (Escherichia coli [2]) of over 12.5 µg/mL and an MIC (Staphylococcus aureus [3]) of 12.5 µg/mL (≈ 40.8 µM). The IC50 [4] was 0.14 µM, the Ki [4] was 0.13 µM and the MBC (Escherichia coli [5]) was 9.4 µg/mL (≈ 30.7 µM). For the same compound, the MIC (Escherichia coli [5]) was 4.7 µg/mL (≈ 15.3 µM).
